Measurements from publication PMC2219267 (The Journal of General Physiology, 1996).

Molecular target: T1, band 3 (Homo sapiens, UniProt P02730)
T1 sequence (P02730 1-911): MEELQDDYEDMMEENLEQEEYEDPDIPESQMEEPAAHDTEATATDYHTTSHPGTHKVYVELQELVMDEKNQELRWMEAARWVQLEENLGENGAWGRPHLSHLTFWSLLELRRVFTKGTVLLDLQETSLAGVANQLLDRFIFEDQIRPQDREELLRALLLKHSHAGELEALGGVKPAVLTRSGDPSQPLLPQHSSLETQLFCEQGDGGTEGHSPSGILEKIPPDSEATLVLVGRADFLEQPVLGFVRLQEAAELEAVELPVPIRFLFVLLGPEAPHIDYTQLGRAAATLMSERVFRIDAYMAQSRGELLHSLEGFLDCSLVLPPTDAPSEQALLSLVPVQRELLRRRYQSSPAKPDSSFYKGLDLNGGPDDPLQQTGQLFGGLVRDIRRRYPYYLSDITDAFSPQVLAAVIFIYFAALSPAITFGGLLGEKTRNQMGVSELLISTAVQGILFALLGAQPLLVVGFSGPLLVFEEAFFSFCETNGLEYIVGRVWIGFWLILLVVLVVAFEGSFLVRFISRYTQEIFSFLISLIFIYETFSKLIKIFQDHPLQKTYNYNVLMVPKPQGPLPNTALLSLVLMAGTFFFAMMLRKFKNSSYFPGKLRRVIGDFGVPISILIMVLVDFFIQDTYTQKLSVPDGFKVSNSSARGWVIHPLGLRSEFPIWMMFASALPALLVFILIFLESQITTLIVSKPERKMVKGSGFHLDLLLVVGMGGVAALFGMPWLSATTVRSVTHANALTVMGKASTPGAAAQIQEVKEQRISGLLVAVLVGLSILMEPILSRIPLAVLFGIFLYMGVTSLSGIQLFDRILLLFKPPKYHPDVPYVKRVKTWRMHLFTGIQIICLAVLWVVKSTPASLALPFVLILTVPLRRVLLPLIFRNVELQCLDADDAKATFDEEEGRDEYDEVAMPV
Test: 125I iodide influx into red blood cells
Assay type: cell-based
Method in brief: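 Heparinised human blood was washed three times in 150 KH (150 mM KCl, 24 mM sucrose, 20 mM Hepes, pH 7.2 at 0°C), with white cells aspirated, then held at 50% hematocrit. DIDS-treated cells received a 2 mM DIDS stock. Media mixed sucrose, KCl and KI with 5 mM buffer. Above pHo 11, cells were nystatin-loaded to 300 mM Cl-, and CAPS-buffered media were used.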

I- influx as % of Cl- efflux (no citrate, [Clo] 0.28 mM, [Io] 2.2 mM, 0°C): less than 6%
half-saturation concentration for Io activation of I- influx (pH 10.6, 1.65 mM [Clo]): 26.4 ± 1.8 mM
I- influx as % of Cl- efflux (pH 11.5, 53 mM [Io], 16.5 mM [Clo]): 16%
I- influx as % of Cl- efflux (pHo 10.6, 1.65 mM [Clo], up to 15 mM [Io]): less than 10%
SMILES: [I-].[K+] [iodide, potassium iodide]
